Assay results collected from several papers.
Cell line: MV4-11
Effect on: cell growth or viability

SMILES | assay | conditions | endpoint | result
c1cc(Nc2nccc(NC3CCCCC3)n2)cc(-c2ncco2)c1 | ATP luminescence | 72 h | EC50 | 511 nM
CC(C)[C@H](N)C(=O)N1CCC[C@H]1B(O)O | ATP luminescence | 48 h | IC50 | 78 nM
COc1cc(Nc2nccc(-c3cnn4nc(OC)ccc34)n2)cc(C(F)(F)F)c1 | ATP luminescence |  | IC50 | 48 nM
CC(C)Nc1ccnc(Nc2cccc(-c3ccccn3)c2)n1 | ATP luminescence | 72 h | EC50 | 4820 nM
C/C(=N\NC(=O)c1cccc(S(=O)(=O)N2CCN(C)CC2)c1)c1cc(Cl)ccc1O | resazurin | 96 h | EC50 | 886 nM
N[C@@H](CC(=O)N1CCN(C(c2ccc(F)cc2)c2ccc(F)cc2)CC1)C(=O)N1Cc2ccccc2C1 | ATP luminescence | 24 h | IC50 | 1480 nM
N[C@H]1CC[C@H](N[C@@H]2C[C@H]2c2ccccc2)CC1 | resazurin | 96 h | EC50 | 0.1 nM
c1cc(Nc2nccc(NC3CCCCC3)n2)cc(-n2ccnc2)c1 | ATP luminescence | 72 h | EC50 | 58 nM
Cc1ccc(NC(=O)NCc2ccc3c(c2)CN(C2CCC(=O)NC2=O)C3=O)cc1Cl (stereo not drawn) | ATP luminescence |  | EC50 | 0.026 nM
Nc1ncc(-c2cnn(C3CCNCC3)c2)cc1-c1nnc(CC2CC2)o1 | trypan blue | 72 h | IC50 | 157 nM
c1cncc(Nc2nccc(NC3CCCCC3)n2)c1 | ATP luminescence | 72 h | EC50 | > 7000 nM
NNCCc1ccccc1 | resazurin | 96 h | EC50 | > 2000 nM
Cn1cc(-c2cc(N3CCCCS3(=O)=O)ccc2Oc2ccc(F)cc2F)c2c(F)c[nH]c2c1=O | CCK-8 | 72 h | GI50 | 3.5 nM
COc1ccc(-c2c(-c3ccc(C#N)c(F)c3)nc(N3CCC(N)CC3)n(C)c2=O)cc1F | resazurin | 96 h | EC50 | 2.9 nM
CC(C)Nc1ccnc(Nc2ccc(C(N)=O)cc2)n1 | ATP luminescence | 72 h | EC50 | 2530 nM
